From ChEMBL document CHEMBL4673403, “Development of a Hematopoietic Prostaglandin D Synthase-Degradation Inducer” (ACS Med Chem Lett, 2021)
pIC50: −log10 of the molar value. Activity calls are given as the source filed them. The calls are words filed in the database; no cut-off is given here.

Assays:
[1] = target: T1, Hematopoietic prostaglandin D synthase (Homo sapiens, UniProt O60760); test: Inhibition of recombinant human HPGDS
[2] = target: Baculoviral IAP repeat-containing protein 2/Hematopoietic prostaglandin D synthase (Homo sapiens) (UniProt Q13490+O60760); test: SNIPER activity at IAP1/HPGDS in human KU812 cells assessed as reduction in HPGDS protein level up to 1000 nM measured after 6 hrs by Western blot analysis; assay type: cell-based; details: KU812 cell line, dose nM <=1000, time 6.0 hrs
[3] = target: T1, Hematopoietic prostaglandin D synthase; test: Induction of HPGDS degradation in human KU812 cells at 1 uM measured after 6 hrs in presence of TFC-007 by Western blot analysis; assay type: cell-based; details: KU812 cell line
How it was run: (§1)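 KU812 cells incubated 6 h with 1 μM degrader or with the ligand mixture (TFC-007 plus pomalidomide, 1 μM each). Western blot H-PGDS/β-actin normalized to vehicle as 100; means ± SD, n = 3; two-tailed t test.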

[4] = target: T2, Protein cereblon/Hematopoietic prostaglandin D synthase (Homo sapiens) (UniProt O60760+Q96SW2); test: Protac activity at CRBN/HPGDS in human KU812 cells assessed as induction of HPGDS degradation at 100 nM measured after 6 hrs in presence of ubiquitin-activating enzyme inhibitor MLN7243 by Western blot analysis; assay type: cell-based; details: KU812 cell line
How it was run: (§2)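 KU812 cells given 100 nM degrader with or without 10 μM MG132 or 10 μM MLN7243 for 6 h. Western blot H-PGDS/β-actin normalized to vehicle as 100; means ± SD, n = 3.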

[5] = target: T2, Protein cereblon/Hematopoietic prostaglandin D synthase (Homo sapiens); test: Protac activity at CRBN/HPGDS in human KU812 cells assessed as induction of HPGDS degradation at 100 nM measured after 6 hrs in presence of proteasome inhibitor MG132 by Western blot analysis; assay type: cell-based; details: KU812 cell line; how it was run: as §2
KU812 = test: Effect on HPGDS mRNA expression in human KU812 cells up to 1000 nM measured after 6 hrs by SYBR green based qRT-PCR analysis; assay type: functional, cell-based; details: dose nM <=1000, time 6.0 hrs
How it was run: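 KU812 cells treated with the indicated concentrations for 6 h. H-PGDS mRNA expressed relative to vehicle, set to 1; means ± SD, n = 3; two-tailed Student's t test versus vehicle.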

[6] = tested on: Protein cereblon/Prostaglandin E synthase (Homo sapiens); test: Protac activity at CRBN/MPGES-1 in human KU812 cells assessed as reduction in MPGES-1 protein level up to 1000 nM measured after 24 hrs by Western blot analysis; details: KU812 cell line, dose nM <=1000, time 24.0 hrs
[7] = target: T1, Hematopoietic prostaglandin D synthase; test: Inhibition of HPGDS in human KU812 cells assessed as reduction in PGD2 level at 10 to 100 nM incubated for 24 hrs followed by A23187 treatment and measured after 30 mins and subsequent compound washout then further incubated for 6 hrs in compound-free medium by ELISA; assay type: cell-based; details: KU812 cell line, dose 10-100 nM, time 1470.0 min
How it was run: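 KU812 cells exposed to compounds 24 h, washed four times, kept 6 h compound-free, then stimulated with 5 μM A23187 for 30 min; medium PGD2 measured. Means ± SD, n = 3; two-tailed t test.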

[8] = target: T1, Hematopoietic prostaglandin D synthase; test: Inhibition of HPGDS in human KU812 cells assessed as reduction in PGD2 level at 10 to 100 nM incubated for 24 hrs followed by A23187 treatment and measured after 30 mins by ELISA; assay type: cell-based; details: KU812 cell line, dose 10-100 nM, time 1470.0 min
How it was run: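 After 24 h compound exposure, KU812 cells stimulated with 5 μM A23187 for 30 min with compound still present; PGD2 measured in medium. Means ± SD, n = 3; two-tailed t test.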

[9] = target: T2, Protein cereblon/Hematopoietic prostaglandin D synthase (Homo sapiens); test: Competitive binding affinity to HPGDS in human KU812 cells assessed as induction of CRBN-mediated degradation of HPGDS at 100 nM after 6 hrs in presence of excess pomalidomide by Western blot analysis; assay type: cell-based; details: KU812 cell line
How it was run: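 KU812 cells given 100 nM degrader and/or 10 μM pomalidomide for 6 h. Western blot H-PGDS/β-actin normalized to vehicle as 100; means ± SD, n = 3.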

[10] = target: T2, Protein cereblon/Hematopoietic prostaglandin D synthase (Homo sapiens); test: Protac activity at CRBN/HPGDS in human KU812 cells assessed as reduction in HPGDS protein level at 100 to 1000 nM measured after 3 hrs by Western blot analysis; assay type: cell-based; details: KU812 cell line, dose 100-1000 nM
How it was run: (§3)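 KU812 cells exposed to graded concentrations for 3, 6 or 24 h. Western blot; H-PGDS/β-actin ratio normalized to vehicle control as 100; means ± SD, n = 3.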

[11] = target: T2, Protein cereblon/Hematopoietic prostaglandin D synthase (Homo sapiens); test: Protac activity at CRBN/HPGDS in human KU812 cells assessed as reduction in HPGDS protein level at >=10 nM measured after 6 to 24 hrs by Western blot analysis; assay type: cell-based; details: KU812 cell line, dose nM >=10, time 6-24 hrs; how it was run: as §3
[12] = target: T1, Hematopoietic prostaglandin D synthase; test: Inhibition of recombinant human HPGDS expressed in Escherichia coli BL21 (DE3) measured after 3 mins by spectrophotometric analysis
[13] = target: T2, Protein cereblon/Hematopoietic prostaglandin D synthase (Homo sapiens); test: Protac activity at CRBN/HPGDS in human MEG01s cells assessed as reduction in HPGDS protein level up to 1000 nM measured after 6 hrs by Western blot analysis; assay type: cell-based; details: dose nM <=1000, time 6.0 hrs
[14] = target: T2, Protein cereblon/Hematopoietic prostaglandin D synthase (Homo sapiens); test: Protac activity at CRBN/HPGDS in human KU812 cells assessed as reduction in HPGDS protein level at >=10 nM measured after 3 hrs by Western blot analysis; assay type: cell-based; details: KU812 cell line, dose nM >=10, time 3.0 hrs; how it was run: as §3
[15] = target: T2, Protein cereblon/Hematopoietic prostaglandin D synthase (Homo sapiens); test: Protac activity at CRBN/HPGDS in human KU812 cells assessed as decrease in HPGDS protein level by measuring protein turnover at 100 nM measured within 6 hrs in presence of protein synthesis inhibitor cycloheximide by Western blot analysis; assay type: cell-based; details: KU812 cell line
How it was run: (§4)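 KU812 cells given 10 μg/mL cycloheximide with or without 100 nM degrader for the indicated periods. H-PGDS/β-actin and cyclin B1/β-actin ratios by Western blot, normalized to time 0 control as 100; means ± SD, n = 3.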

[16] = target: Protein cereblon/G2/mitotic-specific cyclin-B1 (Homo sapiens) (UniProt P14635+Q96SW2); test: Protac activity at CRBN/Cyclin B1 in human KU812 cells assessed as decrease in cyclin B1 protein level by measuring protein turnover at 100 nM measured within 6 hrs in presence of protein synthesis inhibitor cycloheximide by Western blot analysis; assay type: cell-based; details: KU812 cell line; how it was run: as §4
[17] = target: T2, Protein cereblon/Hematopoietic prostaglandin D synthase (Homo sapiens); test: Protac activity at CRBN/HPGDS in human KU812 cells assessed as induction of HPGDS degradation at 10 to 100 nM incubated for 24 hrs followed by compound washout and further incubated for 6 hrs in compound-free medium by Western blot analysis; assay type: cell-based; details: KU812 cell line, dose 10-100 nM
How it was run: (§5)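 KU812 cells incubated with compounds 24 h, washed four times, then held 6 h in compound-free medium. Western blot H-PGDS/β-actin normalized to vehicle as 100; means ± SD, n = 3; two-tailed t test.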

[18] = Solubility of the compound; assay type: physicochemical
[19] = Protac activity at CRBN/AKR1B1 in human KU812 cells assessed as reduction in AKR1B1 protein level up to 1000 nM measured after 24 hrs by Western blot analysis; details: KU812 cell line, dose nM <=1000, time 24.0 hrs
[20] = target: T2, Protein cereblon/Hematopoietic prostaglandin D synthase (Homo sapiens); test: Protac activity at CRBN/HPGDS in human KU812 cells assessed as induction of HPGDS degradation at 1 uM measured after 6 hrs by Western blot analysis; assay type: cell-based; details: KU812 cell line; how it was run: as §1
[21] = target: T1, Hematopoietic prostaglandin D synthase; test: Binding affinity to recombinant human HPGDS expressed in Escherichia coli BL21 (DE3) measured after 1 hr by fluorescence polarization assay
How it was run: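 Competitive binding to H-PGDS read by fluorescence polarization with a fluorescence probe.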

[22] = target: T2, Protein cereblon/Hematopoietic prostaglandin D synthase (Homo sapiens); test: Induction of CRBN-mediated HPGDS degradation in human KU812 cells at 10 to 100 nM incubated for 24 hrs followed by compound washout and further incubated for 6 hrs in compound-free medium by Western blot analysis; assay type: cell-based; details: KU812 cell line, dose 10-100 nM; how it was run: as §5
[23] = target: T1, Hematopoietic prostaglandin D synthase; test: Induction of HPGDS degradation in human KU812 cells at 1 uM measured after 6 hrs in presence of pomalidomide by Western blot analysis; assay type: cell-based; details: KU812 cell line; how it was run: as §1
[24] = target: T1, Hematopoietic prostaglandin D synthase; test: Inhibition of recombinant human HPGDS using [14C]-PGH2 as substrate preincubated for 1 min in presence of MgCl2 followed by substrate addition and measured after 45 mins by radioactive imaging analysis

Structure (SMILES): CON(C)C(=O)c1[nH]c(C)c(-c2nc3cc(C(=O)c4ccccc4)ccc3[nH]2)c1C
- pIC50 [1]: 7.64

Structure (SMILES): CN[C@@H](C)C(=O)N[C@H](C(=O)N1CCC[C@H]1c1nc(C(=O)c2cccc(OCCOCCOCC(=O)N3CCN(C(=O)C4CCN(c5ccc(NC(=O)c6cnc(Oc7ccccc7)nc6)cc5)CC4)CC3)c2)cs1)C1CCCCC1
- Activity [2]: inactive

Structure (SMILES): Nc1cccc2c1C(=O)N(C1CCC(=O)NC1=O)C2=O (stereo not given)
- Activity [3]: inactive

Structure (SMILES): O=C1CCC(N2C(=O)c3cccc(NCCOCCOCCOCCOCCOCCC(=O)N4CCN(C(=O)C5CCN(c6ccc(NC(=O)c7cnc(Oc8ccccc8)nc7)cc6)CC5)CC4)c3C2=O)C(=O)N1 (stereo not given)
- Activity [4]: inactive
- Activity [5]: inactive
- Activity (KU812): inactive
- Activity [6]: inactive
- inhibition [7]: Active
- inhibition [8]: Active
- Activity [9]: inactive
- Activity [10]: Active
- Activity [11]: Active
- pIC50 [12]: 6.58
- Activity [13]: Active
- Activity [14]: Active
- Activity [15]: Active
- Activity [16]: inactive
- Activity [17]: Active
- solubility [18]: Soluble
- Activity [19]: inactive
- Activity [20]: Active
- pIC50 [21]: 6.49

Structure (SMILES): O=C(Nc1ccc(N2CCC(C(=O)N3CCOCC3)CC2)cc1)c1cnc(Oc2ccccc2)nc1
- inhibition [7]: inactive
- Activity [22]: inactive
- inhibition [8]: Active
- pIC50 [12]: 7.15
- Activity [23]: inactive
- pIC50 [24]: 7.15
- pIC50 [21]: 6.49

Structure (SMILES): CN1C(=O)CCC(N2C(=O)c3cccc(NCCOCCOCCOCCOCCOCCC(=O)N4CCN(C(=O)C5CCN(c6ccc(NC(=O)c7cnc(Oc8ccccc8)nc7)cc6)CC5)CC4)c3C2=O)C1=O (stereo not given)
- inhibition [7]: inactive
- inhibition [8]: Active
- pIC50 [12]: 6.49
- Activity [17]: inactive
- solubility [18]: Soluble
- pIC50 [21]: 6.49
